Experimental data gathered from unrelated publications.
SLC6A3: Sodium-dependent dopamine transporter (SLC6A3, Homo sapiens, UniProt Q01959)
PDE10A: cAMP and cAMP-inhibited cGMP 3',5'-cyclic phosphodiesterase 10A (PDE10A, Homo sapiens, UniProt Q9Y233)

CCOC(=O)[C@@]12C[C@@H]1[C@@H](n1cnc3c(NCCCCCc4ccccc4)nc(C#Cc4ccccc4)nc31)[C@H](O)[C@@H]2O — inhibition (SLC6A3; transporter uptake; inhibitor; radiometric; HEK293; 10 µM): 9%
Cc1cc(O)c(-c2ccc([C@@H](C)CN(C)C)cc2)c2c1[nH]c(=O)c1sccc12 — inhibition (Serine/threonine-protein kinase D1 (PRKD1, Homo sapiens, UniProt Q15139); enzyme activity; inhibitor; 0.1 µM): -0.107%
c1ccc(-c2cccc(Cc3ncnc4ccccc34)c2)cc1 — inhibition (PDE10A; enzyme activity; inhibitor; FP; 0.1 µM): 0%
NC/C(=C\F)COc1cccc(Cn2c(=S)[nH]c(=O)c3[nH]cnc32)c1 — inhibition (Sodium- and chloride-dependent GABA transporter 1 (Slc6a1, Rattus norvegicus, UniProt P23978); ligand displacement; radioligand; 10 µM): < 50%
N#CC[C@@]12C[C@@H]1[C@@H](n1cnc3c(Nc4ccccc4)nc(C#Cc4ccc(Cl)s4)nc31)[C@H](O)[C@@H]2O — inhibition (SLC6A3; ligand displacement; radioligand; 10 µM): 18%
COc1ccc2nccc(Cc3cccc(-c4cnn(C5COC5)c4)c3)c2c1 — inhibition (PDE10A; enzyme activity; inhibitor; FP; 0.1 µM): 3%
N#CC[C@@]12C[C@@H]1[C@@H](n1cnc3c(NCc4cccc(Cl)c4)nc(C#Cc4ccc(Cl)s4)nc31)[C@H](O)[C@@H]2O — inhibition (SLC6A3; ligand displacement; radioligand; 10 µM): 89%
COc1ccc(Cc2nccc3cc(C4COC4)ccc23)cc1OC — inhibition (PDE10A; enzyme activity; inhibitor; FP; 0.1 µM): 0%
C#Cc1cc(-c2cc(Nc3nc(N[C@@H](C)c4ccc(F)cn4)ncc3Cl)n[nH]2)ccc1C=O — inhibition (Mitogen-activated protein kinase 15 (MAPK15, Homo sapiens, UniProt Q8TD08); enzyme activity; inhibitor; 0.2 µM): 11.5%
